Data from ChEMBL document CHEMBL1137542, “Probing multivalent carbohydrate-lectin interactions by an enzyme-linked lectin assay employing covalently immobilized carbohydrates” (Bioorg Med Chem, 2007).

Tests used:
Triticum aestivum [1] = assay: Inhibition of binding of HRP labeled WGA to immobilized porcine stomach […] relative to N-acetyl-glucosamine
Outline: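 IC50 measured in the PSM-coated ELLA (WGA-HRP 1 μg mL⁻¹ final, 60 min pre-incubation with inhibitor, 90 min at 37 °C, ABTS read at 405 nm, duplicate). Relative potency β is the GlcNAc IC50 divided by the ligand IC50, with GlcNAc set to β = 1.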

[2] = Inhibition of binding of HRP labeled WGA to immobilized porcine stomach […]; parameters: species or system Triticum aestivum
Outline: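 Plates coated overnight at room temperature with porcine stomach mucin (4.12 μg mL⁻¹ in PBS, pH 7.3), then blocked with 1% BSA, 90 min at 37 °C. WGA-HRP (1 μg mL⁻¹ final) pre-incubated 60 min at 37 °C with serially diluted inhibitor, then 90 min at 37 °C on plates. ABTS/H₂O₂ read-out at pH 4.0, 30 min, stopped with H₂SO₄, A405. IC50 from % inhibition curves, duplicate.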

[3] = Inhibition of binding of HRP labeled WGA to immobilized N-acetyl-glucosamine; parameters: species or system Triticum aestivum
Outline: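 Covalent GlcNAc surface: amino plates activated with 0.5% 1,4-phenylene diisothiocyanate in DMSO for 3 h, then treated overnight with 1 mM spacer-linked GlcNAc amine at pH 10.1. Blocking was 1% BSA. WGA-HRP (1 μg mL⁻¹ final) was pre-incubated with inhibitor dilutions for 60 min at 37 °C, then incubated on the plates for 90 min at 37 °C. ABTS/H₂O₂ read at 405 nm. IC50 from % inhibition, duplicate.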

Triticum aestivum [4] = assay: Inhibition of binding of HRP labeled WGA to immobilized N-acetyl-glucosamine relative to N-acetyl-glucosamine
Outline: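 IC50 values come from the covalently immobilized GlcNAc ELLA (thiourea-linked spacer GlcNAc, WGA-HRP 1 μg mL⁻¹, 37 °C incubations, ABTS read at 405 nm, duplicate). β expresses potency relative to GlcNAc, with GlcNAc set to β = 1.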

Structure (SMILES) | Activity (Triticum aestivum [1]) | IC50 [2] | IC50 [3] | Activity (Triticum aestivum [4])
C=CCO[C@@H]1O[C@H](CO)[C@@H](O)[C@H](O)[C@H]1NC(C)=O | 3.6 | 280 mM | 10 µM | 2.3
CC(=O)N[C@@H]1[C@@H](O)[C@H](O)[C@@H](CO)O[C@H]1O [N-ACETYLGLUCOSAMINE] | 1 | 1000 mM | 23 µM | –
CC(=O)N[C@H]1[C@H](OC/C=C\CO)O[C@H](CO)[C@@H](O)[C@@H]1O | 2 | 500 mM | 12 µM | 1.9
CCCNC(=O)OC/C=C\CO[C@@H]1O[C@H](CO)[C@@H](O)[C@H](O)[C@H]1NC(C)=O | 4.2 | 240 mM | – | –

Now those with a lower IC50 [2], led by results:

Activity (Triticum aestivum [1]) | IC50 [2] | IC50 [3] | Activity (Triticum aestivum [4]) | Structure (SMILES)
50 | 20 mM | – | – | CC(=O)N[C@H]1[C@H](OC/C=C\COC(=O)NCc2cccc(CNC(=O)OC/C=C\CO[C@@H]3O[C@H](CO)[C@@H](O)[C@H](O)[C@H]3NC(C)=O)c2)O[C@H](CO)[C@@H](O)[C@@H]1O
25 | 40 mM | – | – | CC(=O)N[C@H]1[C@H](OC/C=C\COC(=O)NCCNCCNC(=O)OC/C=C\CO[C@@H]2O[C@H](CO)[C@@H](O)[C@H](O)[C@H]2NC(C)=O)O[C@H](CO)[C@@H](O)[C@@H]1O
13 | 75 mM | 0.288 µM | 80 | CC(=O)N[C@H]1[C@H](OC/C=C\COC(=O)NCCCOCCOCCOCCCNC(=O)OC/C=C/CO[C@@H]2O[C@H](CO)[C@@H](O)[C@H](O)[C@H]2NC(C)=O)O[C@H](CO)[C@@H](O)[C@@H]1O
40 | 25 mM | 0.055 µM | 420 | CC(=O)N[C@H]1[C@H](OC/C=C\COC(=O)NCCN(CCNC(=O)OC/C=C\CO[C@@H]2O[C@H](CO)[C@@H](O)[C@H](O)[C@H]2NC(C)=O)CCNC(=O)OC/C=C\CO[C@@H]2O[C@H](CO)[C@@H](O)[C@H](O)[C@H]2NC(C)=O)O[C@H](CO)[C@@H](O)[C@@H]1O
67 | 15 mM | 0.088 µM | 260 | CC(=O)N[C@H]1[C@H](OC/C=C\COC(=O)NCc2ccc(CNC(=O)OC/C=C\CO[C@@H]3O[C@H](CO)[C@@H](O)[C@H](O)[C@H]3NC(C)=O)cc2)O[C@H](CO)[C@@H](O)[C@@H]1O
17 | 60 mM | – | – | CC(=O)N[C@H]1[C@H](OC/C=C\COC(=O)NCCCOCCCCOCCCNC(=O)OC/C=C\CO[C@@H]2O[C@H](CO)[C@@H](O)[C@H](O)[C@H]2NC(C)=O)O[C@H](CO)[C@@H](O)[C@@H]1O
10 | 100 mM | – | – | CC(=O)N[C@H]1[C@H](OC/C=C\COC(=O)NCc2ccccc2)O[C@H](CO)[C@@H](O)[C@@H]1O
